ChEMBL document CHEMBL1151701, “Discovery of new pyridoacridine alkaloids from Lissoclinum cf. badium that inhibit the ubiquitin ligase activity of Hdm2 and stabilize p53” (Bioorg Med Chem, 2008)
The source made the active and inactive calls. The rule behind the calls is not given here.

Tests used:
[1] = molecular target: T1, E3 ubiquitin-protein ligase Mdm2 (Homo sapiens, UniProt Q00987); assay: Inhibition of GST fused human Hdm2 in human RPE cells assessed as increase in p53 level at 1 uM after 8 hrs by immunoblotting; type: cell-based
Procedure, shortened: (§1)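 Tert-immortalized human retinal pigment epithelial (RPE) cells exposed to compound (1–10 µM) or 50 µM ALLN for 8 h. Cells lysed in RIPA buffer, post-nuclear supernatants resolved by SDS-PAGE, then immunoblotted for p53, Hdm2 and β-actin as loading control.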
Target sequence in this assay (Q00987 whole entry, looked up, the tested form may be a part): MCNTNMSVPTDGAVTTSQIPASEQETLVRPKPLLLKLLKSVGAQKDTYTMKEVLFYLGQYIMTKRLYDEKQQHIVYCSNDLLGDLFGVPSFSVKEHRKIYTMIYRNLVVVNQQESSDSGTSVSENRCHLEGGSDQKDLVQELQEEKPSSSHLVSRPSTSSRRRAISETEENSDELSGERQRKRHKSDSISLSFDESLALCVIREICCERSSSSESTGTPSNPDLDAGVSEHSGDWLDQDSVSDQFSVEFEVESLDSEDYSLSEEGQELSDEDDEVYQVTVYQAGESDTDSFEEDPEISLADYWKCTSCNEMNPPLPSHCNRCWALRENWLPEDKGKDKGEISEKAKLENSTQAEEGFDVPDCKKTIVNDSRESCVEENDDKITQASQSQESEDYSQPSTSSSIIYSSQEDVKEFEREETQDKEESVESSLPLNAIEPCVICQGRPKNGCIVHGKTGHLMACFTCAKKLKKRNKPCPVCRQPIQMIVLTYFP

[2] = Cytotoxicity against human RPE cells assessed as increase in p53 level at 10 uM after 8 hrs by immunoblotting; type: cell-based; procedure, shortened: as §1
[3] = molecular target: T1, E3 ubiquitin-protein ligase Mdm2; assay: Inhibition of GST fused human Hdm2 assessed as polyubiquitylation by electrochemiluminescence assay
Procedure, shortened: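 Cell-free ubiquitylation. Lysate GST-Hdm2 captured on glutathione-coated wells for 1 h at RT. E1/UbcH5B were pre-charged with ubiquitin, ATP and DTT in PBS for 30 min, then added with sample for 30 min at RT. Read-out was ruthenium anti-polyubiquitin electrochemiluminescence, normalised between no-inhibitor (0%) and EDTA (100%). Tested at 100–0.02 µg/mL in quadruplicate.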
Target sequence in this assay (Q00987 whole entry, the tested form may be a part): as the sequence (Q00987 whole entry, looked up, the tested form may be a part) above

[4] = Cytotoxicity against human RPE cells at 10 uM; type: cell-based; procedure, shortened: as §1
[5] = molecular target: T1, E3 ubiquitin-protein ligase Mdm2; assay: Inhibition of GST fused human Hdm2 in human RPE cells assessed as increase in p53 level at 1 to 10 uM after 8 hrs by immunoblotting; type: cell-based; procedure, shortened: as §1
Target sequence in this assay (Q00987 whole entry, looked up, the tested form may be a part): as above

[6] = molecular target: T1, E3 ubiquitin-protein ligase Mdm2; assay: Inhibition of GST fused human Hdm2 in human RPE cells at 1 to 10 uM after 8 hrs by immunoblotting; type: cell-based; procedure, shortened: as §1
Target sequence in this assay (Q00987 whole entry, looked up, the tested form may be a part): as above

[7] = molecular target: T1, E3 ubiquitin-protein ligase Mdm2; assay: Inhibition of GST fused human Hdm2 in human RPE cells assessed as increase in p53 level after 8 hrs by immunoblotting; type: cell-based; procedure, shortened: as §1
Target sequence in this assay (Q00987 whole entry, looked up, the tested form may be a part): as above

[8] = molecular target: T1, E3 ubiquitin-protein ligase Mdm2; assay: Inhibition of GST fused human Hdm2 expressed in p53 and mdm2-deficient mouse embryo fibroblasts under control of p53-independent promotor at 10 uM after 8 hrs by immunoblotting
Procedure, shortened: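 p53−/−mdm2−/− mouse embryo fibroblasts transiently transfected with Hdm2 plasmid under a CMV promoter. 48 h later they were treated with 10 µM compound for 8 h, and Hdm2 and β-actin were measured by immunoblotting.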
Target sequence in this assay (Q00987 whole entry, looked up, the tested form may be a part): as above

[9] = molecular target: T1, E3 ubiquitin-protein ligase Mdm2; assay: Inhibition of GST fused human Hdm2 in human RPE cells assessed as increase in p53 level at 10 uM after 8 hrs by immunoblotting
Target sequence in this assay (Q00987 whole entry, looked up, the tested form may be a part): as above

[10] = molecular target: T1, E3 ubiquitin-protein ligase Mdm2; assay: Inhibition of GST fused human Hdm2 in human RPE cells after 8 hrs by immunoblotting; type: cell-based; procedure, shortened: as §1
[11] = molecular target: T1, E3 ubiquitin-protein ligase Mdm2; assay: Inhibition of GST fused human Hdm2 in human RPE cells at 10 uM after 8 hrs by immunoblotting
[12] = test system: HCT-116; assay: Cytotoxicity against p53-proficient human HCT 116 cells at 5 to 20 uM after 20 hrs by trypan blue exclusion assay; type: functional, cell-based
[13] = test system: A9; assay: Cytotoxicity against p53-deficient mouse A9 cells at 5 to 20 uM after 20 hrs by trypan blue exclusion assay; type: cell-based; settings: a9, 20 h
Procedure, shortened: (§2)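 p53-deficient (A9) and wild-type p53 (C8) mouse embryo fibroblasts treated 20 h with compound at 5–20 µM. Cell death by trypan blue exclusion. Mean and standard deviation of three independent experiments.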

[14] = test system: HCT-116; assay: Cytotoxicity against p53-deficient human HCT 116 cells at 5 to 20 uM after 20 hrs by trypan blue exclusion assay; type: functional, cell-based
[15] = molecular target: T1, E3 ubiquitin-protein ligase Mdm2; assay: Inhibition of Hdm2-mediated p53 degradation in human U2-OS cells co-transfected with p53-Hdm2 after 8 hrs by immunoblotting; type: cell-based; settings: U2OS
[16] = Cytotoxicity against wild type p53-proficient mouse C8 cells at 5 to 20 uM after 20 hrs by trypan blue exclusion assay; type: cell-based; settings: c8, 20 h; procedure, shortened: as §2
[17] = Cytotoxicity against human RPE cells transformed with adenovirus E1A at 3 to 25 uM after 17 hrs by trypan blue exclusion assay; type: cell-based
Procedure, shortened: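 Parental RPE and adenovirus E1A-transformed RPE cells incubated 17 h with compound (3–25 µM) or 1 µg/ml adriamycin. Cell death scored by trypan blue exclusion. Mean and standard deviation of three independent experiments.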

[18] = molecular target: T1, E3 ubiquitin-protein ligase Mdm2; assay: Inhibition of GST fused human Hdm2 in human HCT 116 cells expressing wild type p53 assessed as prevention of N-acetyl-leucyl-leucyl-norleucinal-induced accumulation of ubiquitylated p53 accumulation; type: cell-based
[19] = test system: U2OS; assay: Induction of apoptosis in human U2OS cells assessed as activation of p53-dependent transactivation by luciferase reporter gene assay at 1 to 10 uM after 22 hrs; type: functional, cell-based
Procedure, shortened: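 U2OS-pG13 p53-reporter cells incubated 22 h with compound (1–10 µM) or 1 µg/ml adriamycin. Cells lysed in reporter lysis buffer and spun at 14,000 g for 20 min; luciferase activity of supernatant read as RLU. Mean and standard deviation of three independent experiments.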

[20] = molecular target: T1, E3 ubiquitin-protein ligase Mdm2; assay: Inhibition of Hdm2-mediated p53 degradation in human U2OS cells co-transfected with p53-Hdm2 at 50 uM after 8 hrs by immunoblotting; type: cell-based

Row | Structure (SMILES) | IC50 [3] | Activity [5] | Activity [6] | Activity [7] | Activity [8] | Activity [9] | Activity [10] | Activity [11] | other results
1 | COc1cc(CCN(C)C)c2c(c1O)SSSSS2 [ISOLISSOCLINOTOXIN B] | 58.6 µM |  |  |  |  |  |  |  | Activity [1]: inactive; Activity [2]: Active; Activity [4]: Toxic
2 | COc1cc(CCN)c2c(c1OC)SSSSS2 [VARACIN] | > 295 µM | inactive | inactive |  |  |  |  |  | 
3 | CSC1=C(CCN)c2nc3ccccc3c3ccnc(c23)C1=O [DIPLAMINE B] | 101 µM |  |  | Dose-dependent effect | Active | Active | Dose-dependent effect | Active | 
4 | NCCc1c2c(c3nccc4c3c1Nc1ccccc1-4)OCS2 [LISSOCLINIDINE B] |  |  |  | Dose-dependent effect | Active | Active | Dose-dependent effect | Active | Activity [12]: Active; Activity [13]: Not Active; Activity [14]: inactive; Activity [15]: Dose-dependent effect; Activity [16]: Active; Activity [17]: Dose-dependent effect; Activity [18]: Active; Activity [19]: Dose-dependent effect; Activity [20]: inactive
5 | COc1c(C)c(CCN(C)C)c2c(c1OC)SSSSS2 | 121 µM | inactive | inactive |  |  |  |  |  | 
